For one assay, the target named is Adenosine receptor A2a (Cavia porcellus, UniProt P46616). In words: Compound was evaluated for its ability to antagonise cyclic [3H]AMP accumulation in [3H]adenine-labeled guinea pig cerebral cortical slices. Format: functional.
The species entered for another assay is Cavia porcellus. In words: Selectivity was expressed as the ratio is Ki of adenosine A1 receptor to that of adenosine A2 receptor.
Another assay deals with T1, Adenosine receptor A1 (Rattus norvegicus, UniProt P25099).
T1 sequence (P25099 whole entry): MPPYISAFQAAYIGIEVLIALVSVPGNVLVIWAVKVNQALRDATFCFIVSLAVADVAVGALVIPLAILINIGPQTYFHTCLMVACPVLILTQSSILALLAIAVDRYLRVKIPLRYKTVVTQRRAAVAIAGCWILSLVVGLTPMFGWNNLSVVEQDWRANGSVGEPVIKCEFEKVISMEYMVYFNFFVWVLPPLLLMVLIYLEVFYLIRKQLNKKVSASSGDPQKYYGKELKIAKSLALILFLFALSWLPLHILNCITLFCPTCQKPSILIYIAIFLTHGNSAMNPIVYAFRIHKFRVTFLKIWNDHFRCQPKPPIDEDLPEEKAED
In words: Ability to inhibit binding of 1 nM [3H]cyclohexyladenosine to adenosine A1 receptor in rat cerebral cortical membranes. It counts as cell membranes, Membrane. The gist of the method: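 Displacement of 1 nM N6-[3H]cyclohexyladenosine from A1 sites in rat cerebral cortical membranes by a range of xanthine concentrations. Each point was run in triplicate in at least two separate experiments. IC50 was determined and converted to Ki. Values are mean ± SEM of two to five determinations.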

The target of assay [1] is Adenosine receptor A1 (Rattus norvegicus) (UniProt P25099). Kind of assay: Inactive Selectivity was expressed as the ratio is Ki of A1-[…].

This is an account of results in ChEMBL document CHEMBL1123548 (J Med Chem, 1986).

One may read the Ki as the equilibrium dissociation constant of an inhibitor or competing ligand from its target.

Chain of Adenosine receptor A2a (P46616 whole entry): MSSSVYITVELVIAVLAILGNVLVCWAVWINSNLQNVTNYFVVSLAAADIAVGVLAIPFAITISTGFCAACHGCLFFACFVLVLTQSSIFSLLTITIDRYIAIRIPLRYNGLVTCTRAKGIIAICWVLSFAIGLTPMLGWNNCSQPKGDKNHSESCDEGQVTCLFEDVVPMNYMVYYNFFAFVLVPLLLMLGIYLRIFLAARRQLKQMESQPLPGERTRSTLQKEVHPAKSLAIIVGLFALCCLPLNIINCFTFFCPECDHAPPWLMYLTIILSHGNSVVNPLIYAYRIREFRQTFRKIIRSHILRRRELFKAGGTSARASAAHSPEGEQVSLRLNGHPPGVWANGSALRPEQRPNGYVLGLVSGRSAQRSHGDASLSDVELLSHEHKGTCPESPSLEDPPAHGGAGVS

In the case of `C=CCn1cnc2c1c(=O)n(CCC)c(=O)n2CCC`, the inhibition constant Ki was determined as 0.7 µM at Adenosine receptor A2a and 1.9 µM at Adenosine receptor A1. Also, in the assay filed under Cavia porcellus, the Selectivity ratio stood at 2.7.
For the molecule `CC(C)Cn1c(=O)n(C)c(=O)c2c1ncn2C`, the values for the inhibitory constant (Ki) on Adenosine receptor A2a and at Adenosine receptor A1 were 7 µM and 19 µM, respectively. In addition, in the assay listed under Cavia porcellus, the Selectivity ratio was determined as 2.7.
On the same counts, the results for `C=CCn1c(=O)c2c(ncn2C)n(CC=C)c1=O` are 4 µM, 18 µM and 4.5.
On the same counts, the results for `C=CCn1cnc2c1c(=O)n(C)c(=O)n2CC(C)C` are 8.5 µM, 13 µM and 1.5.
On to `CC(C)Cn1c(=O)c2nc[nH]c2n(CC(C)C)c1=O`, for which the Selectivity ratio in the assay filed under Cavia porcellus came out at 0.3. The molecule also registered a Ki at Adenosine receptor A1 of 0.5 µM.
Consider `C#CCn1cnc2c1c(=O)n(CCC)c(=O)n2CCC`, for which the Ki was determined as 0.4 µM at Adenosine receptor A2a and 0.6 µM at Adenosine receptor A1. The Selectivity ratio in the assay listed under Cavia porcellus was 1.5.
In the same order, the values of `CCn1c(=O)c2nc[nH]c2n(C)c1=O` are 5 µM, 15 µM and 3.
On the same counts, the results for `C#CCn1cnc2c1c(=O)n(C)c(=O)n2CC(C)C` are 2.8 µM, 3.1 µM and 1.1.
As to `C=CCn1cnc2c1c(=O)n(C)c(=O)n2C`, the Ki at Adenosine receptor A2a came to 10 µM; at Adenosine receptor A1, 33 µM. Moreover, the Selectivity ratio in the assay filed under Cavia porcellus came out at 3.3.
On the same counts, the results for `Cn1c(=O)n(CCO)c(=O)c2[nH]cnc21` are 50 µM, 85 µM and 1.7.
`CC(C)Cn1c(=O)n(C)c(=O)c2nc[nH]c21`: the Selectivity ratio in the assay filed under Cavia porcellus stood at 0.9.
Consider `CCCn1c(=O)c2nc[nH]c2n(CCC)c1=O`, for which the Selectivity ratio in the assay filed under Cavia porcellus turned out to be 0.3.
Consider `C#CCn1cnc2c1c(=O)n(C)c(=O)n2C`, for which the Ki was 4.1 µM at Adenosine receptor A2a and 12 µM on Adenosine receptor A1. Moreover, in the assay filed under Cavia porcellus, the Selectivity ratio was 2.9.
For `CCn1c(=O)c2nc[nH]c2n(CC)c1=O`, the inhibition constant (Ki) on Adenosine receptor A2a came to 3 µM; on Adenosine receptor A1 it was 3.3 µM. The Selectivity ratio in the assay filed under Cavia porcellus amounted to 1.1.
In the case of `C#CCn1c(=O)c2c(ncn2C)n(C)c1=O`, at Adenosine receptor A2a, the Ki came to 6 µM. In addition, the Selectivity ratio in the assay listed under Cavia porcellus was 7.5.
On to `CC(=O)OCCn1cnc2c1c(=O)n(C)c(=O)n2C`, for which the Ki at Adenosine receptor A2a is 68 µM; on Adenosine receptor A1 it was 40 µM. Also, the Selectivity ratio in the assay filed under Cavia porcellus is 0.6.
As for `C=CCn1c(=O)c2nc[nH]c2n(CC=C)c1=O`, the Selectivity ratio in the assay listed under Cavia porcellus was 2. On Adenosine receptor A1, this molecule showed a Ki of 10 µM.
On to `CCCn1c(=O)n(C)c(=O)c2c1ncn2C`, for which the Ki was 9 µM at Adenosine receptor A2a and 24 µM on Adenosine receptor A1. In addition, the Selectivity ratio in the assay filed under Cavia porcellus was found to be 2.7.
On the same counts, the results for `Cn1c(=O)c2c(ncn2Cc2ccccc2)n(C)c1=O` are 14 µM, 6 µM and 0.4.
As for `CCCn1cnc2c1c(=O)n(C)c(=O)n2CC(C)C`, the Ki on Adenosine receptor A2a turned out to be 11 µM; at Adenosine receptor A1, 13 µM. For the same molecule, the Selectivity ratio in the assay listed under Cavia porcellus came to 1.2.
On the same counts, the results for `CCCn1c(=O)c2c(ncn2Cc2ccccc2)n(CCC)c1=O` are 1.5 µM, 1 µM and 0.7.
On the same counts, the results for `CC(C)Cn1c(=O)n(C)c(=O)c2c1ncn2Cc1ccccc1` are 11 µM, 9 µM and 0.8.
As for `CC(C)n1c(=O)n(C)c(=O)c2[nH]cnc21`, the inhibitory constant (Ki) on Adenosine receptor A2a is 6 µM; at Adenosine receptor A1, 12 µM. The Selectivity ratio in the assay filed under Cavia porcellus was 2.
On the same counts, the results for `Cn1c(=O)c2c(ncn2CCCl)n(C)c1=O` [7-CHLOROETHYLTHEOPHYLLINE] are 4.5 µM, 8 µM and 1.8.
On the same counts, the results for `O=c1c2[nH]cnc2n(Cc2ccccc2)c(=O)n1Cc1ccccc1` are 14 µM, 2 µM and 0.14.
In the same order, the values of `CCCn1c(=O)c2c(ncn2C)n(C)c1=O` are 5 µM, 38 µM and 9.5.
Consider `CCCn1c(=O)c2c(ncn2C)n(CCC)c1=O`, for which the values for the Ki on Adenosine receptor A2a and at Adenosine receptor A1 were 1.2 µM and 7 µM, respectively. Moreover, the Selectivity ratio in the assay listed under Cavia porcellus worked out at 5.8.
On the same counts, the results for `Cn1c(=O)c2c(ncn2CCO)n(C)c1=O` [ETOFYLLINE] are 135 µM, 105 µM and 0.8.
For the molecule `CCCn1cnc2c1c(=O)n(C)c(=O)n2C`, in assay [1], the Selectivity ratio came out at 1.9. Besides, the values for the Ki at Adenosine receptor A2a and at Adenosine receptor A1 were 11 µM and 21 µM, respectively.
With `C=CCn1c(=O)c2c(ncn2C)n(C)c1=O`, the Ki worked out at 6.5 µM at Adenosine receptor A2a and 47 µM at Adenosine receptor A1. Further, in the assay listed under Cavia porcellus, the Selectivity ratio was 7.2.
In the same order, the values of `CCCn1c(=O)c2c(ncn2CCC)n(CCC)c1=O` are 1.4 µM, 2.6 µM and 1.9.
On the same counts, the results for `Cn1c(=O)c2nc[nH]c2n(CCO)c1=O` are 80 µM, 60 µM and 0.8.
